Experimental data taken from ChEMBL document CHEMBL4627246, “Pyroglutamide-Based P2X7 Receptor Antagonists Targeting Inflammatory Bowel Disease” (J Med Chem, 2020).
The source made the active and inactive calls. The rule behind the calls is not given here.

Biological target: T1, P2X purinoceptor 7 (Homo sapiens) (UniProt Q99572)
T1 sequence (whole entry): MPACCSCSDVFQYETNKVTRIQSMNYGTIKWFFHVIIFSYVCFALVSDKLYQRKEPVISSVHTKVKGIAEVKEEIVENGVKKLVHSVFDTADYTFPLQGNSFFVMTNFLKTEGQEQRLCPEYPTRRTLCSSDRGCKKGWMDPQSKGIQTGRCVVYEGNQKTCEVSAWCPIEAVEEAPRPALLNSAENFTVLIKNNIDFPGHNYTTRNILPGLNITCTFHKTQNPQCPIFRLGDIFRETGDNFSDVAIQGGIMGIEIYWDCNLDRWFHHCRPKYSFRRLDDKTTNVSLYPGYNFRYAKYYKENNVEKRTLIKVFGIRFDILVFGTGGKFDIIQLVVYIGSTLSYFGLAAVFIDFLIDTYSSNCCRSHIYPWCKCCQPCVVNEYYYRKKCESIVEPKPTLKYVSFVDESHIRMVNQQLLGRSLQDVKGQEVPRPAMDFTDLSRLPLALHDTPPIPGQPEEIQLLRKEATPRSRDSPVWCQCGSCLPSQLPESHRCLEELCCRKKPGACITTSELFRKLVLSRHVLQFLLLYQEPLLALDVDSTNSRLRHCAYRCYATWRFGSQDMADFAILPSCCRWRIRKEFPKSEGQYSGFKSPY
Experiment: Inhibition of human P2X7 expressed in human HEK293 cells assessed as reduction in BzATP-stimulated TO-PRO-3 incorporation at 10 uM preincubated with compound and TO-PRO-3 for 15 mins prior to BzATP addition and measured after 1 hr by Fluo-3AM dye based flow cytometry relative to control
Format: cell-based
Procedure, shortened: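 HEK-293 cells overexpressing human P2RX7 loaded with Fluo-3 AM, then incubated with TO-PRO-3 (large pore uptake) and propidium iodide (viability) plus compound (10⁻⁵ M single point) for 15 min before BzATP 100 µM. After 1 h, flow cytometry; percentage of Fluo-3/TO-PRO-3 double-positive cells calculated. Mean of n ≥ 2 with positive control.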

inhibition | SMILES
inactive | COC(=O)[C@@H]1CCC(=O)N1c1cccs1
inactive | COC(=O)[C@@H]1CCC(=O)N1Cc1ccccc1Cl
inactive | COC(=O)[C@@H]1CCC(=O)N1c1ccncc1
0% | O=C(NCc1ccccc1)[C@@H]1CCC(=O)N1Cc1ccccc1
inactive | COc1ccc(NC(=O)[C@@H]2CCC(=O)N2)cc1
inactive | O=C1CC[C@@H](C(=O)Nc2ccccc2)N1
inactive | O=C1CC[C@@H](C(=O)NC2CCCCC2)N1
0% | CN(C)/C=C1\C[C@H]2C(=O)N(Cc3ccccc3)C(N(C)C)N2C1=O (stereo partly specified)
0% | C[C@@H](c1ccccc1)N1C(=O)[C@@H]2C/C(=C\N(C)C)C(=O)N2C1N(C)C (stereo partly specified)
inactive | COc1ccc(CNC(=O)[C@@H]2CCC(=O)N2)cc1
inactive | COC(=O)[C@@H]1CCC(=O)N1C
inactive | O=C1CC[C@@H](C(=O)NCc2ccccc2)N1
0% | O=C(NCc1ccccc1Cl)[C@@H]1CCC(=O)N1Cc1ccc(Cl)cc1Cl
0% | O=C(NCc1ccc(Cl)cc1Cl)[C@@H]1CCC(=O)N1c1cccc(C(F)(F)F)c1
0% | O=C(NCCc1ccccc1)[C@@H]1CCC(=O)N1Cc1ccccc1
0% | O=C1CCCC(C(=O)O)N1 (stereo unspecified)
inactive | COC(=O)[C@@H]1CCC(=O)N1Cc1ccc(Cl)cc1Cl
inactive | COC(=O)[C@@H]1CCC(=O)N1c1ccc(Cl)cc1Cl
inactive | COC(=O)[C@@H]1CCC(=O)N1c1ccc(Cl)cc1
inactive | O=C1CC[C@@H](C(=O)Nc2ccncc2)N1
0% | C[C@H](NC(=O)[C@@H]1C/C(=C\N(C)C)C(=O)N1)c1ccccc1
0% | CN(C)C(=O)[C@@H]1CCC(=O)N1c1ccccc1

inhibition | SMILES
0% | COc1cc(N2C(=O)[C@@H]3C/C(=C\N(C)C)C(=O)N3C2N(C)C)cc(OC)c1OC (stereo partly specified)
inactive | COC(=O)C1C/C(=C\N(C)C)C(=O)N1C(=O)OC (stereo unspecified)
92% | O=C(NCc1ccc(Cl)cc1Cl)C1CC(=O)N(c2cccs2)C1 (stereo unspecified)
0% | O=C(NCCc1ccccc1)[C@@H]1CCC(=O)N1Cc1ccc([N+](=O)[O-])cc1
inactive | O=C1CC[C@@H](C(=O)NCCc2ccc(Cl)cc2Cl)N1
inactive | COC(=O)[C@@H]1CCC(=O)N1c1ccoc1
inactive | COC(=O)[C@@H]1CCC(=O)N1Cc1ccc(OC)cc1
inactive | COc1ccc(CNC(=O)[C@@H]2CCC(=O)N2)c(OC)c1
inactive | C[C@H](NC(=O)[C@@H]1CCC(=O)N1)c1ccccc1
0% | O=C(Nc1ccc(Cl)cc1Cl)[C@@H]1CCC(=O)N1c1ccccc1
6% | CN(C)/C=C1\CC[C@@H](C(=O)NCc2ccc(Cl)cc2Cl)NC1=O
inactive | COC(=O)[C@@H]1CCC(=O)N1C(c1ccc(Cl)cc1)c1ccc(Cl)cc1
0% | O=C(NCc1ccc(Cl)cc1Cl)[C@@H]1CCC(=O)N1c1ccncc1
inactive | COC(=O)[C@@H]1CCC(=O)N1c1cccc(C(F)(F)F)c1
inactive | COC(=O)[C@@H]1CCC(=O)N1c1ccccc1
85% | O=C(NCc1ccc(Cl)cc1Cl)[C@@H]1CCC(=O)N1Cc1ccccc1Cl
inactive | COc1ccc(NC(=O)[C@@H]2CCC(=O)N2)cc1F
inactive | COC(=O)[C@@H]1CCC(=O)N1C(c1ccccc1)c1ccccc1
0% | COc1ccccc1CNC(=O)[C@@H]1C/C(=C\N(C)C)C(=O)N1
76% | O=C(NCc1ccc(Cl)cc1Cl)[C@@H]1C/C(=N\O)C(=O)N1c1cccs1
0% | O=C(NCc1ccco1)[C@@H]1CCC(=O)N1Cc1ccc(Cl)cc1Cl
inactive | O=C1CC[C@@H](C(=O)NCc2ccncc2)N1

inhibition | SMILES
0% | O=C(NCc1ccc(Cl)cc1Cl)[C@@H]1CCC(=O)N1c1cccc2ncccc12
inactive | COC(=O)[C@@H]1CCC(=O)N1Cc1ccccc1
inactive | COC(=O)[C@@H]1CCC(=O)N1
inactive | O=C1CC[C@@H](C(=O)NCc2ccc(Cl)cc2Cl)N1
inactive | COC(=O)[C@@H]1CCC(=O)N1[Si](C)(C)C
inactive | COC(=O)[C@@H]1CCC(=O)N1Cc1ccc(Br)cc1
inactive | COC(=O)[C@@H]1CCC(=O)N1c1ccccc1Cl
inactive | O=C1CC[C@@H](C(=O)NCC2CCCCC2)N1
inactive | COC(=O)[C@@H]1CCC(=O)N1c1cccc2ncccc12
inactive | O=C1CC[C@@H](C(=O)NCCc2ccccc2)N1
0% | C[C@H](NC(=O)[C@@H]1CCC(=O)N1c1cccs1)c1ccc(Cl)cc1Cl
inactive | COc1ccccc1CNC(=O)[C@@H]1CCC(=O)N1
inactive | COC(=O)[C@@H]1CCC(=O)N1c1ccc(C#N)cc1
0% | CN(C)/C=C1\C[C@H]2C(=O)N(CCc3ccccc3)C(N(C)C)N2C1=O (stereo partly specified)
0% | O=C(NCc1ccc(Cl)cc1Cl)[C@@H]1CCC(=O)N1c1cc(Cl)cc(Cl)c1
0% | C[C@@H](NC(=O)[C@@H]1C/C(=C\N(C)C)C(=O)N1)c1ccccc1
inactive | COC(=O)[C@@H]1CCC(=O)N1Cc1ccc([N+](=O)[O-])cc1
inactive | COC(=O)[C@@H]1CCC(OC)=N1
inactive | CCCCCCNC(=O)[C@@H]1CCC(=O)N1
inactive | NC(=O)[C@@H]1CCC(=O)N1
0% | O=C(NCc1ccc(Cl)cc1Cl)[C@@H]1CCC(=O)N1Cc1ccc([N+](=O)[O-])cc1
inactive | COC(=O)[C@@H]1CCC(=O)N1Cc1ccc(Cl)cc1

inhibition | SMILES
0% | O=C(NCc1ccc(Cl)cc1Cl)[C@@H]1CCC(=O)N1Cc1ccc(Cl)cc1Cl
0% | O=C(NCc1ccc(Cl)cc1Cl)[C@@H]1CCC(=O)N1c1ccccc1Cl
inactive | COC(=O)[C@@H]1CCC(=O)N1c1ccc(OC)cc1
inactive | COc1ccc(NC(=O)[C@@H]2CCC(=O)N2)c(OC)c1
inactive | COc1cc(NC(=O)[C@@H]2CCC(=O)N2)cc(OC)c1OC
inactive | C[C@@H](NC(=O)[C@@H]1CCC(=O)N1)c1ccccc1
inactive | COC(=O)[C@@H]1CCC(=O)N1Cc1ccc(C)cc1
inactive | O=C1CC[C@@H](C(=O)NCc2cccc(C(F)(F)F)c2Cl)N1
0% | CN(C)C1N(Cc2ccc(Cl)cc2Cl)C(=O)[C@@H]2CC(=O)C(=O)N12 (stereo partly specified)
inactive | O=C1CC[C@@H](C(=O)NCc2ccccc2Cl)N1
inactive | O=C1CC[C@@H](C(=O)NC2CC3CCC2C3)N1 (stereo partly specified)
inactive | O=C1CC[C@@H](C(=O)Nc2ccc(Cl)cc2Cl)N1
inactive | Cc1ccc(NC(=O)[C@@H]2CCC(=O)N2)cc1
53% | CN(C)/C=C1\C[C@@H](C(=O)NCc2ccc(Cl)cc2Cl)NC1=O
inactive | O=C1CC[C@@H](C(=O)NCc2cc(C(F)(F)F)ccc2Cl)N1
inactive | COC(=O)[C@@H]1COC(=O)N1
inactive | O=C1N[C@H](C(=O)O)CO1
inactive | COC(=O)[C@@H]1CCC(=O)N1c1cc(Cl)cc(Cl)c1
0% | Cc1ccc(CN2C(=O)CC[C@H]2C(=O)NCCc2ccccc2)cc1

SMILES | inhibition
COC(=O)C1CNC(=O)C1 (stereo unspecified) | inactive
